One compound from ChEMBL document CHEMBL4316599, “Synthesis, in vitro and in vivo biological evaluation of substituted 3-(5-imidazo[2,1-b]thiazolylmethylene)-2-indolinones as new potent anticancer agents” (Eur J Med Chem, 2019) can be followed below.

In one assay the test system is E0771. Put plainly: Antitumor activity mouse E0771 cells implanted in C57BL/6 mouse assessed tumor growth inhibition at 7.5 mg/kg, ip dosed every other day for 20 days relative to control. Particulars: 480 h, read-out: TGI. Format: functional. A digest of the protocol:
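Syngeneic allograft: C57BL/6 mice, six weeks old, given 2.5×10^5 BL6-B16 or E0771 cells subcutaneously in the dorsolateral flank in PBS. Dosing began at about 100 mm³. Test compound or reference was given intraperitoneally every other day in 50 μL DMSO, with DMSO vehicle controls. Tumor volume was compared with the vehicle group, 5 animals per group, mean ± SEM, by 2-way ANOVA with Bonferroni correction.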

Assay [1] relates to HeLa. Put plainly: Induction of mitochondrial membrane depolarization in human HeLa cells at 250 to 500 nM after 6 to 48 hrs by JC-1 staining-based assay. Format: functional, cell-based. Particulars: TDE = time-dependent effect. A digest of the protocol:
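HeLa cells treated at 250-500 nM for 6, 12, 24 or 48 h, then stained with JC-1. Percentage of cells with low mitochondrial membrane potential measured by flow cytometry. Mean ± SEM of three independent experiments.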

Assay [2] relates to HeLa. Put plainly: Cell cycle arrest in human HeLa cells assessed as accumulation of cells at G2/M phase after 24 hrs by propidium iodide staining-based flow cytometric analysis. It is filed as functional. In short, it runs like this: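 Cells exposed to a range of concentrations for 24 h (HeLa at 5×10^5 cells), then fixed in ice-cold 70% ethanol. Lysis buffer with RNase A and 0.1% Triton X-100 was applied before PI staining. DNA content was read by flow cytometry and G1/S/G2/M fractions taken from DNA histograms. Mean ± SEM of two independent experiments.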
In general terms: A flow cytometer gives signals particle by particle.

With `O=C1Nc2c(ccc3ccccc23)C1=Cc1c(-c2ccncc2)nc2sccn12`, in the assay with E0771, the inhibition in vivo at 7.5 mg/kg turned out to be 51.8%. In addition, the results for the Activity entry in the assay with HeLa [1] and with HeLa [2] were “Tde” and “Dose-dependent effect”, respectively.
